In PubChem BioAssay AID651999 (Sanford-Burnham Center for Chemical Genomics, 2013) one finds inhibition data, which are given here for 15 compounds.

SMILES strings stand for the structures. Hit rate of the full screen: of about 360,000 compounds, about 1,400 (0.39%) were called active. The sample holds actives, similar compounds and a random draw of the others, so the mix is not that of the screen.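 How the source made its calls: active means pattern-corrected inhibition above about 35%, with an unprinted fluorescence ratio check between 0.5 and 1.5 (limit read from the data, passing the limit was not always enough); inactive means the rest.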

The target of the assay is COP9 signalosome complex subunit 5 (Homo sapiens) (UniProt Q92905). The assay can be described thus: inhibitors of CSN-mediated cullin deneddylation, primary screen, biochemical, fluorescence polarization, uHTS (AID 651999).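 Further: 0% = enzyme with substrate and 100% = substrate without enzyme.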 The conditions noted are these: Purified CSN, SCF-Nedd8-OG deneddylation, at 12.5 µM, hits give high values. In outline: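 Schedule: reaction 90 min, room temperature / Assay system: HEK293T-derived human Csn5 enzyme / Input: Csn5 at 0.24 nM final / Measure: inhibition of Csn5 cleavage, % / Control set: substrate-only high control, full reaction low control / Technique: fluorescence polarization of the substrate / Buffer or medium: Tris/NaCl/DTT buffer, pH 7.5 / Reagent: SCFSkp2-Nedd8OG substrate at 10 nM final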
Chain of COP9 signalosome complex subunit 5 (Homo sapiens) (Q92905 whole entry, looked up, one chain of several): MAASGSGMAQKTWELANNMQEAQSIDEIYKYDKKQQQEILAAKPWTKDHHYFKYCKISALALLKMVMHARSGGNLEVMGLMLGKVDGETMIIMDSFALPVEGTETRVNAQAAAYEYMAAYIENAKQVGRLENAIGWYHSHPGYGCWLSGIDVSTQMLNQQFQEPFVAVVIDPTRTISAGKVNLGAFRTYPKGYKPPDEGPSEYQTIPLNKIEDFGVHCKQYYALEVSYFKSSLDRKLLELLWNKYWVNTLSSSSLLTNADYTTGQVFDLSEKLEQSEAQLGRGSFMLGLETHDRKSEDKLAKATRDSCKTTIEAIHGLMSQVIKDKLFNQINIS
The inhibition is the change of the read-out against control, counted positive when it falls. For `COc1ccccc1N=Nc1c(O)[nH]c(=S)[nH]c1=O`, the inhibition was 64.6% (active). With `CC(=O)Nc1ccccc1C(=O)OCC(=O)c1cccc2ccccc12` the figure was -2.94% (inactive). Consider `COc1ccc(N2C(=O)/C(=C/c3ccco3)C(=O)NC2=S)cc1`, for which the inhibition is 39.6% (active).

Regarding `CCNc1nc2[nH]c(=O)c3c(c2s1)OC(N)=C(C#N)C3c1cccs1` (stereo not given), the inhibition was 7.11% (inactive). Take `CC(C)(C)c1ccc(CN2C(=O)CN=C(c3ccccc3)c3ccccc32)cc1`: the inhibition is -0.66% (inactive). For `O=C(CN1CCCC1=O)NCCc1ccccc1`, the inhibition was -4.34% (inactive). `Cc1cccc(-n2c(O)c(/C=N/N3CCOCC3)c(=O)[nH]c2=S)c1`: the inhibition was -0.17% (inactive). With `CCN1CCN(c2nc3c(c(=O)[nH]2)CCC3)CC1`, the inhibition is 2.3% (inactive). As to `CCOCCc1c(O)[nH]c(=S)[nH]c1=O`, the inhibition was -1.36% (inactive). For the compound `Cn1c(O)c(C=NCCN2CCNCC2)c(=O)n(C)c1=O`, the inhibition is 2.48% (inactive).

Turning to `COC(=O)C1=C(c2cc3ccccc3s2)C[C@@H]2CC[C@H]1N2C(=O)NC(C)C`, the inhibition was 4.07% (inactive). Take `COc1ccc(NC(=O)N2Cc3ccccc3-n3nncc3C2)cc1`: the inhibition was 1.89% (inactive). In the case of `C=CC12CN(C)[C@@H]3C4CO[C@H](C[C@H]41)[C@]1(C(=O)Nc4ccccc41)[C@@H]32` (stereo not given in full), the inhibition was 6.32% (inactive).

With `O=C1CC(=O)N(Cc2ccccc2)C(=O)N1CCCCCCN1C(=O)CC(=O)N(Cc2ccccc2)C1=O`, the inhibition was 81.1% (active). `O=C1N=c2ccccc2=C/C1=C\c1c(O)[nH]c(=S)[nH]c1=O`: the inhibition was 3.94% (inactive).
